ChEMBL document CHEMBL1126160, “Synthesis and structure-activity relationships of 7-diazabicycloalkylquinolones, including danofloxacin, a new quinolone antibacterial agent for veterinary medicine” (J Med Chem, 1992)
Values after ≈ are worked out from the molar mass of the structure shown.

What was measured:
Assay type in all cases: functional
[1] = test system: Clostridium perfringens; test: microbe, parasite or virus in culture
[2] = test system: Escherichia coli; test: Escherichia coli DNA cleavage endpoint value which is the minimum amount required (in micro g/mL) to induce detectable cleavage of supercoiled pBR322 substrate to linear form (gyrase); conditions: read-out: MIC
Summary of the method: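 DNA gyrase A and B subunits were purified from E. coli overproducers. About 2 units of holoenzyme were incubated with pBR322 in Tris-HCl pH 7.5 containing MgCl2, spermidine, DTT, 0.2 mM ATP, BSA and tRNA. Drug was added as 2-fold serial dilutions, and reactions ran for 60 min at 25 °C. Reactions were stopped with SDS and proteinase K, then run on agarose and stained with ethidium. The endpoint was the lowest concentration giving detectable linear DNA.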

[3] = test system: Bordetella bronchiseptica; test: In vitro antibacterial activity against aerobically grown Bordetella bronchiseptica (73A009)
Summary of the method: (§1)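 Agar dilution MICs. Aerobic strains were tested on brain heart infusion agar and incubated aerobically at 37 °C for 18–20 h.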

[4] = In vitro antibacterial activity against Aerobically grown Pasteurella haemolytica (59B018); conditions: Mannheimia haemolytica
Summary of the method: as §1

[5] = test system: Staphylococcus aureus; test: In vitro antibacterial activity against aerobically grown Staphylococcus aureus (54B004)
Summary of the method: as §1

[6] = test system: Salmonella enterica; test: In vitro antibacterial activity against aerobically grown Salmonella choleraesuis (58B015)
[7] = In vitro evaluation for antibacterial activity against anaerobically grown Treponema hyodysenteriae (94A007); conditions: Brachyspira hyodysenteriae
[8] = test system: Trueperella pyogenes; test: In vitro antibacterial activity against anaerobically grown Actinomyces pyogenes (14D002)
Summary of the method: (§2)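 Agar dilution MICs. Anaerobic strains were tested on tryptose agar with 5% bovine blood and incubated 48 h at 39 °C in an anaerobe chamber under N2/CO2/H2 (80:10:10).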

[9] = test system: Pasteurella multocida; test: In vitro antibacterial activity against aerobically grown Pasteurella multocida (59A006)
Summary of the method: as §1

[10] = test system: Actinobacillus pleuropneumoniae; test: In vitro antibacterial activity against anaerobically grown Actinobacillus pleuropneumoniae ([…])
Summary of the method: as §2

[11] = test system: Phocaeicola vulgatus; test: In vitro antibacterial activity against anaerobically grown Bacteroides vulgatus (78D029)
Summary of the method: as §2

[12] = test system: Escherichia coli; test: In vitro antibacterial activity against aerobically grown Escherichia coli (51A538)
Summary of the method: as §1

Structure (SMILES) | MIC [1] | minimum concentration inducing gyrase-mediated DNA cleavage [2] | MIC [3] | MIC [4] | MIC [5] | MIC [6] | MIC [7] | MIC [8] | MIC [9] | MIC [10] | MIC [11] | MIC [12]
CCn1cc(C(=O)O)c(=O)c2cc(F)c(N3CCN4CCC3CC4)c(F)c21.Cl.O | 0.78 µg/mL | 1.56 µg/mL | 0.78 µg/mL | 0.2 µg/mL | 0.39 µg/mL | 0.2 µg/mL | 1.56 µg/mL | > 3.13 µg/mL | 0.1 µg/mL | 0.05 µg/mL | 1.56 µg/mL | 0.2 µg/mL
Cl.O.O=C(O)c1cn(CCF)c2c(F)c(N3CCN4CCC3CC4)c(F)cc2c1=O | 0.78 µg/mL | 0.19 µg/mL | 6.25 µg/mL | < 0.05 µg/mL | 0.78 µg/mL | 0.2 µg/mL | 6.25 µg/mL | 3.13 µg/mL | 0.2 µg/mL | < 0.05 µg/mL | 6.25 µg/mL | 0.39 µg/mL
Cl.O.O=C(O)c1cn(CCF)c2cc(N3CCN4CCC3CC4)c(F)cc2c1=O | 0.2 µg/mL | 0.39 µg/mL | 1.56 µg/mL | 0.02 µg/mL | 0.78 µg/mL | 0.1 µg/mL | 1.56 µg/mL | > 3.13 µg/mL | 0.05 µg/mL | 0.02 µg/mL | > 3.13 µg/mL | 0.2 µg/mL
Cl.O.O=C(O)c1cn(-c2ccc(F)cc2)c2cc(N3CCN4CCC3CC4)c(F)cc2c1=O | 0.1 µg/mL | 0.78 µg/mL | 1.56 µg/mL | 0.1 µg/mL | 0.2 µg/mL | 0.2 µg/mL | 0.78 µg/mL | 3.13 µg/mL | 0.02 µg/mL | 0.05 µg/mL | 0.78 µg/mL | 0.2 µg/mL
C=Cn1cc(C(=O)O)c(=O)c2cc(F)c(N3CCN4CCC3CC4)cc21 | 0.2 µg/mL (≈ 0.56 µM) | 0.39 µg/mL | 1.56 µg/mL (≈ 4.37 µM) | 0.05 µg/mL (≈ 0.14 µM) | 0.2 µg/mL (≈ 0.56 µM) | 0.1 µg/mL (≈ 0.28 µM) | 0.39 µg/mL (≈ 1.09 µM) | 3.13 µg/mL (≈ 8.76 µM) | 0.05 µg/mL (≈ 0.14 µM) | 0.02 µg/mL (≈ 0.056 µM) | 3.13 µg/mL (≈ 8.76 µM) | 0.1 µg/mL (≈ 0.28 µM)
CN1C2CC[C@@H]1CCN(c1c(F)cc3c(=O)c(C(=O)O)cn(C4CC4)c3c1F)C2 | 0.39 µg/mL (≈ 0.967 µM) | 0.39 µg/mL | > 1.56 µg/mL | 0.1 µg/mL (≈ 0.248 µM) | 0.2 µg/mL (≈ 0.496 µM) | 0.1 µg/mL (≈ 0.248 µM) | > 3.13 µg/mL | 1.56 µg/mL (≈ 3.87 µM) | 0.02 µg/mL (≈ 0.0496 µM) | 0.1 µg/mL (≈ 0.248 µM) | 0.78 µg/mL (≈ 1.93 µM) | 0.1 µg/mL (≈ 0.248 µM)
CN1[C@@H]2CC[C@H]1CN(c1c(F)cc3c(=O)c(C(=O)O)cn(C4CC4)c3c1F)C2 | 0.78 µg/mL (≈ 2 µM) | 0.78 µg/mL | 3.13 µg/mL (≈ 8.04 µM) | 0.1 µg/mL (≈ 0.257 µM) | 0.39 µg/mL (≈ 1 µM) | 0.39 µg/mL (≈ 1 µM) | 0.78 µg/mL (≈ 2 µM) | 1.56 µg/mL (≈ 4.01 µM) | 0.1 µg/mL (≈ 0.257 µM) | 0.39 µg/mL (≈ 1 µM) | 25 µg/mL (≈ 64.2 µM) | 0.2 µg/mL (≈ 0.514 µM)
CN1C2CC[C@@H]1CCN(c1nc3c(cc1F)c(=O)c(C(=O)O)cn3C1CC1)C2 | 0.78 µg/mL (≈ 2.02 µM) | 3.12 µg/mL | 0.78 µg/mL (≈ 2.02 µM) | 0.39 µg/mL (≈ 1.01 µM) | 0.78 µg/mL (≈ 2.02 µM) | 0.78 µg/mL (≈ 2.02 µM) | 3.13 µg/mL (≈ 8.1 µM) | > 3.13 µg/mL | 0.1 µg/mL (≈ 0.259 µM) | 0.2 µg/mL (≈ 0.518 µM) | > 3.13 µg/mL | 0.39 µg/mL (≈ 1.01 µM)
CCn1cc(C(=O)O)c(=O)c2cc(F)c(N3C[C@H]4CC[C@@H](C3)N4C)c(F)c21 | 1.56 µg/mL (≈ 4.13 µM) | 3.12 µg/mL | 12.5 µg/mL (≈ 33.1 µM) | 0.39 µg/mL (≈ 1.03 µM) | 0.39 µg/mL (≈ 1.03 µM) | 1.56 µg/mL (≈ 4.13 µM) | 6.25 µg/mL (≈ 16.6 µM) | 6.25 µg/mL (≈ 16.6 µM) | 0.2 µg/mL (≈ 0.53 µM) | 0.2 µg/mL (≈ 0.53 µM) | > 25 µg/mL | 0.78 µg/mL (≈ 2.07 µM)
CN1C[C@@H]2C[C@H]1CN2c1c(F)cc2c(=O)c(C(=O)O)cn(-c3ccc(F)cc3F)c2c1Cl | 0.39 µg/mL (≈ 0.841 µM) | 3.12 µg/mL | > 1.56 µg/mL | 0.1 µg/mL (≈ 0.216 µM) | 0.2 µg/mL (≈ 0.431 µM) | 0.39 µg/mL (≈ 0.841 µM) | > 3.13 µg/mL | 3.13 µg/mL (≈ 6.75 µM) | 0.01 µg/mL (≈ 0.0216 µM) | 0.1 µg/mL (≈ 0.216 µM) | 0.78 µg/mL (≈ 1.68 µM) | 0.2 µg/mL (≈ 0.431 µM)
O=C(O)c1cn(-c2ccc(F)cc2)c2cc(N3CCN4CCCC3C4)c(F)cc2c1=O (stereo unspecified) | 0.2 µg/mL (≈ 0.47 µM) | 0.78 µg/mL | 1.56 µg/mL (≈ 3.67 µM) | 0.05 µg/mL (≈ 0.118 µM) | 0.1 µg/mL (≈ 0.235 µM) | 0.2 µg/mL (≈ 0.47 µM) | 0.2 µg/mL (≈ 0.47 µM) | 3.13 µg/mL (≈ 7.36 µM) | 0.01 µg/mL (≈ 0.0235 µM) | 0.05 µg/mL (≈ 0.118 µM) | 0.39 µg/mL (≈ 0.917 µM) | 0.1 µg/mL (≈ 0.235 µM)
CN1C2CC[C@@H]1CCN(c1cc3c(cc1F)c(=O)c(C(=O)O)cn3-c1ccc(F)cc1)C2 | 0.39 µg/mL (≈ 0.887 µM) | 0.19 µg/mL | > 1.56 µg/mL | 1.56 µg/mL (≈ 3.55 µM) | 0.78 µg/mL (≈ 1.77 µM) | > 1.56 µg/mL | 0.13 µg/mL (≈ 0.296 µM) | > 3.13 µg/mL | 0.2 µg/mL (≈ 0.455 µM) | 0.78 µg/mL (≈ 1.77 µM) | > 3.13 µg/mL | 1.56 µg/mL (≈ 3.55 µM)
O=C(O)c1cn(C2CC2)c2c(Cl)c(N3C[C@@H]4C[C@H]3CN4)c(F)cc2c1=O | 0.1 µg/mL (≈ 0.265 µM) | 0.09 µg/mL | 0.39 µg/mL (≈ 1.03 µM) | 0.005 µg/mL (≈ 0.0132 µM) | 0.2 µg/mL (≈ 0.529 µM) | 0.02 µg/mL (≈ 0.0529 µM) | 1.56 µg/mL (≈ 4.13 µM) | 0.39 µg/mL (≈ 1.03 µM) | 0.005 µg/mL (≈ 0.0132 µM) | 0.005 µg/mL (≈ 0.0132 µM) | 0.1 µg/mL (≈ 0.265 µM) | 0.02 µg/mL (≈ 0.0529 µM)
CCn1cc(C(=O)O)c(=O)c2cc(F)c(N3C[C@@H]4C[C@H]3CN4)cc21 | 0.39 µg/mL (≈ 1.18 µM) | 3.12 µg/mL | 1.56 µg/mL (≈ 4.71 µM) | 0.39 µg/mL (≈ 1.18 µM) | > 1.56 µg/mL | 0.39 µg/mL (≈ 1.18 µM) | 1.56 µg/mL (≈ 4.71 µM) | 3.13 µg/mL (≈ 9.45 µM) | 0.2 µg/mL (≈ 0.604 µM) | 0.39 µg/mL (≈ 1.18 µM) | > 3.13 µg/mL | 0.78 µg/mL (≈ 2.35 µM)
O=C(O)c1cn(C2CC2)c2c(F)c(N3C[C@@H]4C[C@H]3CN4)c(F)cc2c1=O | 0.05 µg/mL (≈ 0.138 µM) | 0.09 µg/mL | 0.39 µg/mL (≈ 1.08 µM) | 0.005 µg/mL (≈ 0.0138 µM) | 0.39 µg/mL (≈ 1.08 µM) | 0.01 µg/mL (≈ 0.0277 µM) | 1.56 µg/mL (≈ 4.32 µM) | 0.39 µg/mL (≈ 1.08 µM) | 0.005 µg/mL (≈ 0.0138 µM) | < 0.005 µg/mL | 1.56 µg/mL (≈ 4.32 µM) | 0.01 µg/mL (≈ 0.0277 µM)
O=C(O)c1cn(-c2ccc(F)cc2)c2cc(N3C[C@@H]4C[C@H]3CN4)c(F)cc2c1=O | 0.2 µg/mL (≈ 0.503 µM) | 1.56 µg/mL | > 1.56 µg/mL | 0.1 µg/mL (≈ 0.252 µM) | 0.78 µg/mL (≈ 1.96 µM) | 0.2 µg/mL (≈ 0.503 µM) | 1.56 µg/mL (≈ 3.93 µM) | 3.13 µg/mL (≈ 7.88 µM) | 0.02 µg/mL (≈ 0.0503 µM) | 0.1 µg/mL (≈ 0.252 µM) | 3.13 µg/mL (≈ 7.88 µM) | 0.1 µg/mL (≈ 0.252 µM)
C=Cn1cc(C(=O)O)c(=O)c2cc(F)c(N3CC[C@H]4CCC(C3)N4C)cc21 | 0.78 µg/mL (≈ 2.1 µM) | 6.25 µg/mL | 1.56 µg/mL (≈ 4.2 µM) | 1.56 µg/mL (≈ 4.2 µM) | 1.56 µg/mL (≈ 4.2 µM) | 1.56 µg/mL (≈ 4.2 µM) | 3.13 µg/mL (≈ 8.43 µM) | > 3.13 µg/mL | 0.2 µg/mL (≈ 0.538 µM) | 0.78 µg/mL (≈ 2.1 µM) | > 3.13 µg/mL | 0.78 µg/mL (≈ 2.1 µM)
O=C(O)c1cn(-c2ccc(F)cc2F)c2c(F)c(N3C[C@@H]4C[C@H]3CN4)c(F)cc2c1=O | 0.2 µg/mL (≈ 0.462 µM) | 0.78 µg/mL | 1.56 µg/mL (≈ 3.6 µM) | 0.05 µg/mL (≈ 0.115 µM) | 0.39 µg/mL (≈ 0.9 µM) | 0.1 µg/mL (≈ 0.231 µM) | 3.13 µg/mL (≈ 7.22 µM) | 0.78 µg/mL (≈ 1.8 µM) | 0.01 µg/mL (≈ 0.0231 µM) | 0.02 µg/mL (≈ 0.0462 µM) | 1.56 µg/mL (≈ 3.6 µM) | 0.05 µg/mL (≈ 0.115 µM)
